Compound activity (PubChem)
The list is not random: actives were taken first. Their share in the collection is about 1.9%.
Cneo AK release = causes C. neoformans cell lysis | adenylate kinase release luminescence, 4 h; normalised: neutral wells 0, clomiphene wells 100 | lysis activity, % at 15 µM | 360,000 compounds, 0.2% hits;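 active = mean lysis activity across replicates of at least 80%, whatever share of replicates individually reach that level; inactive = mean lysis activity below 80%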
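Assay system: log-phase C. neoformans yeast / Quantity: yeast cell density of 5 × 10^6 cells/mL / Medium: fresh YPD growth medium / Compound: single dose / Timing: static 4 h at 37 °C with compound, 1 h detection / Measured by: adenylate kinase release luminescence / Read-out: lysis from increased AK signal / Benchmarks: Clomiphene as positive lysis control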
XiGFP reactiv = X-chromosome reactivation activator; XiGFP mouse fibroblasts, % GFP-positive cells imaging, 3 d; cells co-treated with 5-aza-dC sensitizer; scaled so ellipticine positive control = 100%; activation, % at 7.58 µM; 360,000 compounds, 0.055% hits;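 active = mean normalized replicate activation at least 10% and every replicate at or above 10%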;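 note: 0% = median of on-plate neutral control wells and 100% = ellipticine 6 µM median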
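System: XiGFP fibroblasts, SV40-immortalized. Medium: DMEM plus 5-aza-dC sensitizer. Doses: single point. Timing: 3 d treatment, 15 min room-temperature fixation. Control set: ellipticine 6 µM.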
FN deposit inh = fibronectin deposition inhibition | inhibition, % at 12.6 µM | AH1F fibroblasts, Alexa488-fibronectin deposition fluorescence, overnight | AID 743247 | 350,000 compounds, 0.086% hits;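 active = mean inhibition across replicates of 30% or more, regardless of how many single replicates reach that level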;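 note: positive control wells lacked labelled fibronectin entirely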
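Measured by – fluorescence 485/525 nm · System – AH1F fibroblast monolayer, labelled fibronectin deposition · Amount – 10000 cells per well · Buffer or medium – serum-reduced DMEM (2% serum) · Doses – single dose, pinned · Also added – fluorescent fibronectin at 24 nM final · Schedule – 1 h cell attachment, overnight exposure to compound and label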
CFTR F508del cor = CFTR F508del correction in bronchial cells; CFBE cells, YFP halide quenching; stimulated with forskolin plus potentiator P3; % fluorescence drop versus neutral controls; activity (quench increase), % at 7.58 µM; 350,000 compounds, 0.36% hits; AID 720511;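 active = mean added fluorescence quench of at least 8% versus neutral control, with both replicates also reaching 8%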;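 note: cells transiently co-express mutant CFTR-F508del with the halide-sensitive YFP; corrector assay measuring rescue of mutant channel to the surface after 24 h compound exposure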
DENV2 CPE rescue = protects cells from dengue virus 2 cytopathic effect | DENV2-infected cells, cytopathic effect rescue, plate reader | CPE inhibition, % at 9.99 µM | 350,000 compounds, 1.7% hits | AID 651640; in the data active = CPE inhibition above about 20%, passing the limit was not always enough; tested in BHK-21 cells;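 note: 0% = median of neutral control wells and 100% = median of positive control wells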
PGC1a acetyl inh = lowers PGC1a acetylation signal in U2OS cells; AlphaScreen anti-acetyl-lysine; with virally co-expressed GCN5 acetyltransferase; inhibition, % at 15.6 µM; 350,000 compounds, 0.17% hits;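 active = every replicate shows inhibition of at least 40%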;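 note: 0% = neutral control wells and 100% = positive control wells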
* hit, by the source's call; u = inconclusive; x = not tested or not shown.

SMILES	Cneo AK release	XiGFP reactiv	FN deposit inh	CFTR F508del cor	DENV2 CPE rescue	PGC1a acetyl inh
CN(C)C(=O)c1ccc(-c2ccccc2[C@H]2[C@H](C#N)N(C(=O)C3CCCCC3)[C@H]2CO)cc1	x	0	-3	1	28*	5
C[C@@H](NC(=O)C[C@@H]1C[C@@H]2c3cc(NS(C)(=O)=O)ccc3O[C@@H]2[C@H](CO)O1)c1ccccc1	7	0	x	0	8	10
CN(C)C(=O)c1ccc(-c2ccccc2[C@H]2[C@@H](C#N)N(C(=O)C3CCC3)[C@H]2CO)cc1	x	0	-4	1	24*	-5
O=C(C1CC1)N1CC(=O)N2[C@@H](CO)[C@H](c3ccc(C#CCc4ccccc4)cc3)[C@@H]2C1	x	0	-2	-1	45*	-5
COCCNC(=O)[C@H]1[C@H](CO)[C@H]2Cn3c(ccc(C4=CCCCC4)c3=O)[C@@H]1N2C(=O)C1CCCC1	x	1	x	-1	-2	x
COc1ccc(NC(=O)CC2C(=O)NCCN2C(=O)c2ccc(Cl)cc2)cc1 (stereo not drawn)	-1	0	-1	0	-9	-7
CC(C)(C)N1CC23CCC(C[C@@H]2C1=O)O3 (stereo partly drawn)	4	0	5	0	39*	6
COCCCN=C1NN=C(c2cc(C)n(-c3ccccc3)c2C)CS1	0	0	1	-5	-4	3
C[C@@H]1CN([C@@H](C)CO)S(=O)(=O)c2ccc(-c3cncnc3)cc2O[C@@H]1CN(C)C(=O)c1cccc(F)c1	x	-1	x	-1	x	-6
C[C@H](CO)N1C[C@H](C)[C@H](CN(C)S(C)(=O)=O)Oc2ncccc2C1=O	-1	1	-5	2	7	2
Cc1noc(C)c1NC(=O)Nc1ccc2c(c1)C(=O)N([C@H](C)CO)C[C@@H](C)[C@H](CN(C)Cc1ccc(Cl)c(Cl)c1)OCCCC[C@H](C)O2	-2	0	x	-1	23*	-3
Cn1c(C(=O)c2ccccc2)nc2ccccc21	1	0	-2	-2	u	-2
CC(=O)N1CC2(C1)[C@H](c1ccccc1)[C@@H](CO)N2Cc1ccccc1	x	0	1	-1	24*	4
Cc1noc(C)c1NC(=O)Nc1ccc2c(c1)C(=O)N([C@H](C)CO)C[C@@H](C)[C@H](CN(C)C(=O)NC1CCCCC1)OCCCC[C@@H](C)O2	-5	0	x	1	6	5
OCCC1CN(Cc2cnc(-c3ccc(Cl)cc3)nc2)CCN1C1CCCCC1 (stereo not drawn)	x	0	6	1	50*	x
O=S(=O)(Cc1ccccc1)N1CC2(C1)[C@H](c1ccccc1)[C@H](CO)N2CC1CCCC1	x	0	-3	x	x	x
Cn1c(=O)c2c(nc(NCc3cccnc3)n2Cc2cccc(C(F)(F)F)c2)n(C)c1=O	-3	x	x	x	x	-13
N#C[C@@H]1[C@@H](c2ccc(-c3cncnc3)cc2)[C@H](CO)N1C(=O)C1CCCC1	0	0	-4	-2	23*	12
Cc1c(Cl)cccc1NC(=S)NCCc1ccc(F)cc1	7	0	0	3	-3	x
O=C(Cc1ccccc1)N1CC(=O)N2[C@@H](CO)[C@H](c3ccc(C#Cc4ccccc4)cc3)[C@@H]2C1	x	0	x	4	24*	-17
COc1ccc(CN(C)C[C@@H]2Oc3c(NC(=O)c4cc(C)nn4C)cccc3C(=O)N([C@H](C)CO)C[C@H]2C)cc1	2	0	x	-1	27*	0
C[C@H]1CN([C@@H](C)CO)C(=O)c2ccccc2-c2ccccc2CO[C@H]1CN(C)Cc1ccccc1C(F)(F)F	x	0	8	-6	21*	-6
COc1ccc(S(=O)(=O)N[C@H]2CC[C@H](CC(=O)NCc3ccccc3F)O[C@@H]2CO)cc1	12	1	x	2	3	9
